# Assay results from the RNAGym collection of RNA variant scans (doi:10.1101/gad.245936.114).
# This sample holds only a part of the variants without activity.
# B1: tRNA (parent)
# chain: CUCUCGGUAGCCAAGUUGGUUUAAGGCGCAAGACUUUAAUUUAUCACUACGAAAUCUUGAGAUCGGGCGUUCGACUCGCCCCCGGGAGAUUUUUUCCUCGAGCAA
# Variants of: B1
# Experiment: nonsense suppression (GFP-seq) (ratio to wild type); higher = more function; SUP4oc tRNA, yeast GFP reporter sort-seq
# Outline: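 Yeast carrying genome-integrated SUP4oc tRNA variants from a library with ~3% random mutations were grown in raffinose/galactose medium with 80 mg/L adenine. Each strain also carried a galactose-driven GFP ochre reporter and RFP. Cells were sorted into GFP/RFP bins, and each bin was Illumina-sequenced (phred ≥30). Nonsense suppression (GFPSEQ) is the bin median GFP/RFP, weighted by each variant's estimated cell share per bin, relative to wild-type SUP4oc; variants needed ≥100 reads and ≥30 cells.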
row,Variant,nonsense suppression
1,C11G A30G G67U,≤ 0.026
2,C11G A30U,≤ 0.026
3,C12U A24U,0.118
4,A13U A54U,0.728
5,A13U G15A G73U,≤ 0.026
6,C11U A24G G26C U71A,≤ 0.026
7,A13U U22G,1.06
8,C12U G78U,0.0326
9,C12U G78A,0.0268
10,A13G U35C U71C,≤ 0.026
11,C12G A33U,≤ 0.026
12,A13U C77U,0.0452
13,A14C A31U A33U,≤ 0.026
14,A13U C27U G85A,0.22
15,C12U A31G C77G,≤ 0.026
16,C11U C68A U76C C83G,≤ 0.026
17,C12U C82U,0.32
18,C12U G25A,1.19
19,C12U G25C,0.184
20,C12U G25U,0.192
21,C11U G61C,0.0829
22,A13G C29G G61U U70G,≤ 0.026
23,C12G C56G G65A A74U,≤ 0.026
24,A13G A33U U57A,≤ 0.026

row,Variant,nonsense suppression
1,C12U U70A,0.048
2,A13C C68U,0.836
3,A13U G67A,0.0502
4,A13C C68G G88A,≤ 0.026
5,C12A A31G,0.0261
6,A13C U16A,1.17
7,A13C U16C,1.12
8,C12A G61C G66C,≤ 0.026
9,A13G C27A C29G A33U U76C G86U,≤ 0.026
10,C12U C56G,≤ 0.026
11,C12U C56U,≤ 0.026
12,C12U A54U,0.229
13,C12U A54C,0.0512
14,C12U A54G,0.0372
15,C11G A33G,≤ 0.026
16,A13C G18C G26U G61C,≤ 0.026
17,C11G C12A U35G U55C U76A G84U,≤ 0.026
18,C11G U63A U70G,≤ 0.026
19,C11U C12A G88A,≤ 0.026
20,C12U U16C G28A,0.295
21,A13U G28C,0.227
22,C11U G32U G69C G85C,≤ 0.026
23,C12G C27U,≤ 0.026
24,A13C U17G C82U,0.142

row,Variant,nonsense suppression
1,C12U G18U A30C G84A A89C,≤ 0.026
2,A13G U20A,0.0339
3,A13G C64G,≤ 0.026
4,A13U U16C U63G,0.18
5,C12U A23C U70C,≤ 0.026
6,A13U U21A U35C G84U,≤ 0.026
7,A13U A74U,0.051
8,C11A G26A U70A,≤ 0.026
9,A13C C27A G61C C75G,≤ 0.026
10,C12G U70A,≤ 0.026
11,C12U C29G U35A,≤ 0.026
12,C12U A24U U71G,≤ 0.026
13,C11U G28A A33G,≤ 0.026
14,C12U A13C U20C A60C G85A,≤ 0.026
15,C12U G25C U57G C83G,≤ 0.026
16,A13C C80U,0.179
17,A13G A54C G69U G86U,≤ 0.026
18,A13C U63A,1.17
19,A13C U63C,0.848
20,A13C G28A,1.08
21,A13C G28C,0.794
22,A13C G28U,0.0283
23,A13U U76C,0.836
24,C11U A31G C77G,≤ 0.026

row,Variant,nonsense suppression
1,A13C G18C U20G A31U,0.134
2,A13C G61A,0.852
3,C11A U71C,≤ 0.026
4,C11A U71A,≤ 0.026
5,A13U G86A,0.0315
6,A13C U17C U22G G85A,0.81
7,C12G U16C A23G,0.207
8,A13C U55C,0.827
9,C11U A89C,≤ 0.026
10,A13C A23G A31U,≤ 0.026
11,A13U C27U,0.209
12,A13U A31U,0.193
13,A13U A31G,1.22
14,C12A G28C A31G U57G,≤ 0.026
15,C11G U35C A74U C82A,≤ 0.026
16,A14C C56G C72G G86A,≤ 0.026
17,A13U A23U,0.0855
18,A13U G69A,0.072
19,A13U G69C,0.0304
20,A13C A62G,0.0702
21,C12U A13U C79U,0.0331
22,A13G C68U,0.146
23,A13U A14C U35A A60C C72U,≤ 0.026
24,C11U G66A,≤ 0.026

row,Variant,nonsense suppression
1,C11U U22C,0.0289
2,A13G C56G U71G,≤ 0.026
3,C11G C29G G61U,≤ 0.026
4,C12U G26U G84A,≤ 0.026
5,A13C G73A,0.394
6,A13C G73U,0.0412
7,C11U G19U C64A,≤ 0.026
8,C12U G25A G61C,0.823
9,C11U G18A,≤ 0.026
10,A13U U20A,0.189
11,C11A G26C G66U,≤ 0.026
12,C11U A24U,0.031
13,A13C A30U G85A,0.157
14,C12A G25C C68G,≤ 0.026
15,C12U G84U,0.117
16,C11G G66A G69C,0.0424
17,C12A C34U,0.94
18,A13G G84C,≤ 0.026
19,C12U U55C,0.0665
20,A13U U16A,0.837
21,A13U U16G,0.819
22,C11U A23G A31G U76A,≤ 0.026
23,A13G A31G,0.149
24,A13C C75G,1.15

row,Variant,nonsense suppression
1,A13C C75A,1.09
2,A13C C75U,1.09
3,A13C U17A A31G,0.849
4,A13G C80U,0.0419
5,A13G A87G,0.14
6,C12U A13C U20A,≤ 0.026
7,A13C C64U,0.0428
8,C11U G85C A87G,≤ 0.026
9,A13U G61C,0.191
10,A13U G61U,0.447
11,A13C G61A C75G,0.761
12,C12U U20C,0.177
13,C12U U20G,0.455
14,C11G U20C G25U U63G C75A G78C,≤ 0.026
15,A13C U35G U57C,≤ 0.026
16,C12U C75G,1.23
17,C12G A14G A33G,≤ 0.026
18,A13U U71A,≤ 0.026
19,C12G G15A G19U,≤ 0.026
20,A13U U16G A33U,0.0384
21,C12G C68G G69U A89U,0.0702
22,C11U G18U U58G,≤ 0.026
23,A13U C75U,1.22
24,A13U C75A,0.866

row,Variant,nonsense suppression
1,C11U G26A U63C,0.212
2,C11G A31G,≤ 0.026
3,C11G A31U,≤ 0.026
4,C12A A33G G67U,≤ 0.026
5,A13C U17G C75A,1.1
6,A13U G78A,0.179
7,A13U G78C,0.0621
8,A13U G78U,0.236
9,C11G G26C,0.359
10,C12G A54G U57G A60U C77U,≤ 0.026
11,C12U A13C,0.2
12,C12U A13G,0.153
13,C12U A13U,0.626
14,A13G U21C,0.211
15,A13G U21G,0.026
16,A13U G59U C80G,≤ 0.026
17,A13U A24G G26C G32C A89C,≤ 0.026
18,A13U A62C,0.029
19,C12U A33C C80G,≤ 0.026
20,C11G C72G,≤ 0.026
21,C11G U16G G66A,≤ 0.026
22,C11G C12U G61C,≤ 0.026
23,C11U A30G A31U U35G G67C U76C,≤ 0.026
